Experimental data published in ChEMBL document CHEMBL4257459, “Synergistic antifungal effect of cyclized chalcone derivatives and fluconazole against Candida albicans” (2017).
In brackets after ≈: the same amount, converted by molar mass.

Tests used:
Candida albicans [1] = assay: Antifungal activity against fluconazole susceptible Candida albicans 002B1 in presence of fluconazole by CLSI protocol based broth microdilution method; assay type: functional
Candida albicans [2] = assay: Antifungal activity against fluconazole resistant Candida albicans 167-2 by CLSI protocol based broth microdilution method; assay type: functional
Outline: (§1)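 Broth microdilution per CLSI M27-A3 against clinical C. albicans isolates. Strains sub-cultured at least twice on Tryptone Soya Agar, 37 °C, 48 h. Compounds dissolved in DMSO at 2000 μg mL–1 stock. Fluconazole positive control, plus culture, media and vehicle controls. Run in duplicate; MIC in μg mL–1.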

Candida albicans [3] = assay: Inhibition of ABC efflux pumps in fluconazole susceptible Candida albicans 0079gr assessed as reduction in energy-dependent rhodamine 6G efflux in presence of 0.1 M glucose after 25 mins by fluorescence assay relative to control
Outline: (§2)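 Cells grown in TSB at 37 °C for 8 h, washed, resuspended in glucose-free PBS at 1 × 10^8 cells. De-energized 45 min with 5 mM deoxyglucose plus 5 mM dinitrophenol. […] Washed, sampled 5–25 min, then 0.1 M glucose added. Absorbance 527 nm, R6G from standard curve.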

Candida albicans [4] = assay: Inhibition of ABC efflux pumps in fluconazole susceptible Candida albicans 004B1 assessed as reduction in energy-dependent rhodamine 6G efflux in presence of 0.1 M glucose after 25 mins by fluorescence assay relative to control; outline: as §2
Candida albicans [5] = assay: Antifungal activity against fluconazole susceptible Candida albicans 0079gr in presence of fluconazole by CLSI protocol based broth microdilution method; assay type: functional
Candida albicans [6] = assay: Inhibition of ergosterol biosynthesis in fluconazole susceptible Candida albicans ATCC 90028 at 0.5 to 1 times MIC relative to control; assay type: functional
Outline: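 ATCC90028 grown in 50 ml TSB with MIC and ½ MIC of compound; untreated and 8 μg mL–1 fluconazole controls. Sterols extracted by alcoholic KOH method and spectrophotometrically scanned; ergosterol % calculated from A281.5 and A230 (E values 290 and 518) with dilution factor, per pellet weight.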

Candida albicans [7] = assay: Antifungal activity against Candida albicans ATCC 90028 in presence of fluconazole by CLSI protocol based broth microdilution method; assay type: functional
Candida albicans [8] = assay: Inhibition of ABC efflux pumps in fluconazole resistant Candida albicans 167-1 assessed as reduction in energy-dependent rhodamine 6G efflux in presence of 0.1 M glucose after 25 mins […] relative to control
Candida albicans [9] = assay: Inhibition of ABC efflux pumps in fluconazole susceptible Candida albicans 002B1 assessed as reduction in energy-dependent rhodamine 6G efflux in presence of 0.1 M glucose after 25 mins […] relative to control
Candida albicans [10] = assay: Antifungal activity against fluconazole resistant Candida albicans 167-1 in presence of fluconazole by CLSI protocol based broth microdilution method; assay type: functional
Outline: (§3)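 Checkerboard-style combination with fluconazole at a 1 : 1 ratio, over concentrations 2–4 fold below each agent's MIC alone, by CLSI broth microdilution. Fractional inhibitory concentration index calculated and interpreted as synergy (<0.5), additive (0.5–1), indifferent or antagonistic.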

Candida albicans [11] = assay: Inhibition of ABC efflux pumps in fluconazole susceptible Candida albicans 0072gr assessed as reduction in energy-dependent rhodamine 6G efflux in presence of 0.1 M glucose after 25 mins […] relative to control
Candida albicans [12] = assay: Antifungal activity against fluconazole susceptible Candida albicans 003gr in presence of fluconazole by CLSI protocol based broth microdilution method; assay type: functional
Candida albicans [13] = assay: Inhibition of ergosterol biosynthesis in fluconazole resistant Candida albicans A171 at 0.5 to 1 times MIC relative to control; assay type: functional
Outline: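 Total sterols quantified by alcoholic KOH extraction in cells grown in 50 ml TSB with compounds at MIC and ½ MIC; untreated and 8 μg mL–1 fluconazole controls. Spectral scan; ergosterol content from A281.5 and A230 absorbances, dilution factor and pellet weight, correcting for 24(28) DHE.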

Candida albicans [14] = assay: Antifungal activity against fluconazole resistant Candida albicans A171 by CLSI protocol based broth microdilution method; assay type: functional; outline: as §1
Candida albicans [15] = assay: Antifungal activity against fluconazole resistant Candida albicans A171 in presence of fluconazole by CLSI protocol based broth microdilution method; assay type: functional; outline: as §3
Candida albicans [16] = assay: Antifungal activity against Candida albicans ATCC 90028 by CLSI protocol based broth microdilution method; assay type: functional
Outline: (§4)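 Clinical isolates and control strain subcultured at least twice on TSA, 37 °C, 48 h. MICs by CLSI M27-A3 broth microdilution; compounds dissolved in DMSO to 2000 μg mL–1 stock. Fluconazole positive control, culture, media and DMSO vehicle controls in each run. Duplicate experiments; MIC in μg mL–1.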

Candida albicans [17] = assay: Antifungal activity against fluconazole susceptible Candida albicans 002B1 by CLSI protocol based broth microdilution method; assay type: functional; outline: as §4
Candida albicans [18] = assay: Antifungal activity against fluconazole susceptible Candida albicans 003gr by CLSI protocol based broth microdilution method; assay type: functional; outline: as §4
Candida albicans [19] = assay: Inhibition of ABC efflux pumps in fluconazole resistant Candida albicans 167-2 assessed as reduction in energy-dependent rhodamine 6G efflux in presence of 0.1 M glucose after 25 mins […] relative to control
Candida albicans [20] = assay: Antifungal activity against fluconazole susceptible Candida albicans 0072gr in presence of fluconazole by CLSI protocol based broth microdilution method; assay type: functional
Candida albicans [21] = assay: Inhibition of ABC efflux pumps in fluconazole resistant Candida albicans A171 assessed as reduction in energy-dependent rhodamine 6G efflux in presence of 0.1 M glucose after 25 mins by fluorescence assay relative to control; outline: as §2
Candida albicans [22] = assay: Inhibition of ABC efflux pumps in fluconazole susceptible Candida albicans 003gr assessed as reduction in energy-dependent rhodamine 6G efflux in presence of 0.1 M glucose after 25 mins […] relative to control
Candida albicans [23] = assay: Antifungal activity against fluconazole resistant Candida albicans 167-2 in presence of fluconazole by CLSI protocol based broth microdilution method; assay type: functional; outline: as §3
Candida albicans [24] = assay: Antifungal activity against fluconazole susceptible Candida albicans 004gr in presence of fluconazole by CLSI protocol based broth microdilution method; assay type: functional
Candida albicans [25] = assay: Antifungal activity against fluconazole resistant Candida albicans 167-1 by CLSI protocol based broth microdilution method; assay type: functional; outline: as §1
Candida albicans [26] = assay: Antifungal activity against fluconazole susceptible Candida albicans 0072gr by CLSI protocol based broth microdilution method; assay type: functional; outline: as §4
Candida albicans [27] = assay: Antifungal activity against fluconazole susceptible Candida albicans 0079gr by CLSI protocol based broth microdilution method; assay type: functional; outline: as §4
Candida albicans [28] = assay: Antifungal activity against fluconazole susceptible Candida albicans 004B1 by CLSI protocol based broth microdilution method; assay type: functional; outline: as §4
Candida albicans [29] = assay: Antifungal activity against fluconazole susceptible Candida albicans 004B1 in presence of fluconazole by CLSI protocol based broth microdilution method; assay type: functional
Candida albicans [30] = assay: Inhibition of ABC efflux pumps in fluconazole susceptible Candida albicans 004gr assessed as reduction in energy-dependent rhodamine 6G efflux in presence of 0.1 M glucose after 25 mins by fluorescence assay relative to control; outline: as §2
Candida albicans [31] = assay: Antifungal activity against fluconazole susceptible Candida albicans 004gr by CLSI protocol based broth microdilution method; assay type: functional; outline: as §4

SMILES | fractional inhibitory concentration index (FICI) (Candida albicans [1]) | MIC (Candida albicans [2]) | inhibition (Candida albicans [3]) | inhibition (Candida albicans [4]) | fractional inhibitory concentration index (FICI) (Candida albicans [5]) | inhibition (INH) (Candida albicans [6]) | fractional inhibitory concentration index (FICI) (Candida albicans [7]) | inhibition (Candida albicans [8]) | inhibition (Candida albicans [9]) | fractional inhibitory concentration index (FICI) (Candida albicans [10]) | inhibition (Candida albicans [11]) | fractional inhibitory concentration index (FICI) (Candida albicans [12]) | inhibition (INH) (Candida albicans [13]) | MIC (Candida albicans [14]) | fractional inhibitory concentration index (FICI) (Candida albicans [15]) | MIC (Candida albicans [16]) | MIC (Candida albicans [17]) | MIC (Candida albicans [18]) | inhibition (Candida albicans [19]) | fractional inhibitory concentration index (FICI) (Candida albicans [20]) | other results
c1ccc(-c2cc(-c3ccccc3)[nH]n2)cc1 | 0.63 - 2.5 | 62 to 125 µg/mL (≈ 281 to 567 µM) | < 20% | < 20% | 0.63 - 2.5 | 66 - 99% | 0.63 - 2.5 | < 20% | < 20% | 0.625 - 1.5 | < 20% | 0.63 - 2.5 | 49 - 94% | 62 to 125 µg/mL (≈ 281 to 567 µM) | 0.625 - 1.5 | 16 to 62 µg/mL (≈ 72.6 to 281 µM) | 16 to 62 µg/mL (≈ 72.6 to 281 µM) | 16 to 62 µg/mL (≈ 72.6 to 281 µM) | < 20% | 0.63 - 2.5 | inhibition (Candida albicans [21]): < 20%; inhibition (Candida albicans [22]): < 20%; fractional inhibitory concentration index (FICI) (Candida albicans [23]): 0.625 - 1.5; fractional inhibitory concentration index (FICI) (Candida albicans [24]): 0.63 - 2.5; MIC (Candida albicans [25]): 62 to 125 µg/mL (≈ 281 to 567 µM); MIC (Candida albicans [26]): 16 to 62 µg/mL (≈ 72.6 to 281 µM); MIC (Candida albicans [27]): 16 to 62 µg/mL (≈ 72.6 to 281 µM); MIC (Candida albicans [28]): 16 to 62 µg/mL (≈ 72.6 to 281 µM); fractional inhibitory concentration index (FICI) (Candida albicans [29]): 0.63 - 2.5; inhibition (Candida albicans [30]): < 20%; MIC (Candida albicans [31]): 16 to 62 µg/mL (≈ 72.6 to 281 µM)
c1ccc(C2=NOC(c3ccccc3)C2)cc1 (configuration not stated) | 0.75 - 2 | 16 to 31 µg/mL (≈ 71.7 to 139 µM) | < 20% | < 20% | 0.75 - 2 | 66 - 99% | 0.75 - 2 | < 20% | < 20% | 0.531 - 0.56 | < 20% | 0.75 - 2 | 49 - 94% | 16 to 31 µg/mL (≈ 71.7 to 139 µM) | 0.531 - 0.56 | 4 to 31 µg/mL (≈ 17.9 to 139 µM) | 4 to 31 µg/mL (≈ 17.9 to 139 µM) | 4 to 31 µg/mL (≈ 17.9 to 139 µM) | < 20% | 0.75 - 2 | inhibition (Candida albicans [21]): < 20%; inhibition (Candida albicans [22]): < 20%; fractional inhibitory concentration index (FICI) (Candida albicans [23]): 0.531 - 0.56; fractional inhibitory concentration index (FICI) (Candida albicans [24]): 0.75 - 2; MIC (Candida albicans [25]): 16 to 31 µg/mL (≈ 71.7 to 139 µM); MIC (Candida albicans [26]): 4 to 31 µg/mL (≈ 17.9 to 139 µM); MIC (Candida albicans [27]): 4 to 31 µg/mL (≈ 17.9 to 139 µM); MIC (Candida albicans [28]): 4 to 31 µg/mL (≈ 17.9 to 139 µM); fractional inhibitory concentration index (FICI) (Candida albicans [29]): 0.75 - 2; inhibition (Candida albicans [30]): < 20%; MIC (Candida albicans [31]): 4 to 31 µg/mL (≈ 17.9 to 139 µM)
